In ChEMBL document CHEMBL1146064, “Design, synthesis, and biological evaluation of semicarbazide-sensitive amine oxidase (SSAO) inhibitors with anti-inflammatory activity” (J Med Chem, 2006):

Experiments:
[1] = target: T1, Amine oxidase [copper-containing] 3 (Rattus norvegicus, UniProt O08590); assay: Inhibition of SSAO in rat lung
T1 sequence (O08590 whole entry): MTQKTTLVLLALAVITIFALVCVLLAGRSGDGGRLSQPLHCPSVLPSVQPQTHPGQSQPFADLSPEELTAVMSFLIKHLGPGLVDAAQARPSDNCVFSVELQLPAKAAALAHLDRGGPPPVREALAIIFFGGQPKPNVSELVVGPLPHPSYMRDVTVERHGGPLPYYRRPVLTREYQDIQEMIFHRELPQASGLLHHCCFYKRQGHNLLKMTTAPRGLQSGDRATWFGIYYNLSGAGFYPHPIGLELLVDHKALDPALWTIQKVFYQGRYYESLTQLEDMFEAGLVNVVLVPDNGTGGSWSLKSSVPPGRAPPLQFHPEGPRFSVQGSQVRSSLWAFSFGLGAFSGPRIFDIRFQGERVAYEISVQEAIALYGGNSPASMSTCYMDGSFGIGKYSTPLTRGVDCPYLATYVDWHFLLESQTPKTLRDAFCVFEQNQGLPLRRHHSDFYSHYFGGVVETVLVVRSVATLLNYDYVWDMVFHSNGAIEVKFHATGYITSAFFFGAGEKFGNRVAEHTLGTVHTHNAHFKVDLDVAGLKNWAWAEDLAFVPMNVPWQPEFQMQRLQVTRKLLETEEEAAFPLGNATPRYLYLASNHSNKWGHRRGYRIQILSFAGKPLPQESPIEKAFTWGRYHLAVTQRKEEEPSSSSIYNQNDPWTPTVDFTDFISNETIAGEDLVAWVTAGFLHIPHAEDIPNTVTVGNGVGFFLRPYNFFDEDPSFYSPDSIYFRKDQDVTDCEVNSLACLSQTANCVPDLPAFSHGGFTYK
Outline: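 Enzyme source is a rat lung homogenate: tissue homogenized 1:20 (w/v) in 10 mM potassium phosphate pH 7.8, then spun at 10000g for 10 min at 4 °C. Reaction stopped with citric acid, toluene/ethyl acetate extract counted by scintillation. IC50 taken from background-corrected dose-response curves (10^-3 to 10^-10 M).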

[2] = target: T2, Amine oxidase [flavin-containing] A (Homo sapiens, UniProt P21397); assay: Inhibition of recombinant human MAO-A
T2 sequence (P21397 whole entry): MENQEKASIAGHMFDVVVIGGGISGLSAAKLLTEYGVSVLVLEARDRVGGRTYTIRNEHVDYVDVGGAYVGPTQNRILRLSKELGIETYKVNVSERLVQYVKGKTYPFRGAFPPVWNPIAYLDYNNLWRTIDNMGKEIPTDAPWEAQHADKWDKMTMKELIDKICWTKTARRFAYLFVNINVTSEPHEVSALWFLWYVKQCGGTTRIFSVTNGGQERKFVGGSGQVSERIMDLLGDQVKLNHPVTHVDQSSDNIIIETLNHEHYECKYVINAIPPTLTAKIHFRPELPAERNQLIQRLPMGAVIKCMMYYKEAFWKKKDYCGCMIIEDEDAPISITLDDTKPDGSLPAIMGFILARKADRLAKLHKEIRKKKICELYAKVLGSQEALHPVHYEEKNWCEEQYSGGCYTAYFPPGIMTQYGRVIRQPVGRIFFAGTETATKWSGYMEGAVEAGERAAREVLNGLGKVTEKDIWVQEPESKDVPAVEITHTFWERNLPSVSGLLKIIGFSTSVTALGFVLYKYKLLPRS
Outline: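 Recombinant human MAO-A measured with a coupled colorimetric assay. IC50 fitted from inhibition curves over 10^-3 to 10^-10 M inhibitor.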

[3] = target: T3, Amine oxidase [flavin-containing] B (Homo sapiens, UniProt P27338); assay: Inhibition of recombinant human MAO-B
T3 sequence (P27338 whole entry): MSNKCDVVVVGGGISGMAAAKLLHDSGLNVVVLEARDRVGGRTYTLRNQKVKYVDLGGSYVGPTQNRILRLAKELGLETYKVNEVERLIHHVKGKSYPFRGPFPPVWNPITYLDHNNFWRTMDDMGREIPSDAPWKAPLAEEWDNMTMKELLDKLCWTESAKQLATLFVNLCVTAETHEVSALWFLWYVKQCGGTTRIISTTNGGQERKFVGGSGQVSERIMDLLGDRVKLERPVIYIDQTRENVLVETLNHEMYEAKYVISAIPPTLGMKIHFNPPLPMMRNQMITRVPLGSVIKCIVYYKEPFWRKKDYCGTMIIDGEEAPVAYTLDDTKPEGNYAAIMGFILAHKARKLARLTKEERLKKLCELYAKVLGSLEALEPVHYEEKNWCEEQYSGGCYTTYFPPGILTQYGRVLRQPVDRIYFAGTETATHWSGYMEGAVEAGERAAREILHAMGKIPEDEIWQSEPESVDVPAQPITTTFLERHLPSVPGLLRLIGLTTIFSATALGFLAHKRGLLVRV

[4] = Half life in Sprague-Dawley rat at 5 mg/kg, po; format: ADME, organism-based; parameters: dose 5 mg/kg, route oral; conditions: in vivo
Outline: (§1)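 Single oral dose of 5.0 mg/kg given to cannulated female Sprague Dawley rats, then plasma concentrations followed over time. Parameters come from noncompartmental analysis and are reported as mean ± SD (n = 3).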

[5] = Tmax in Sprague-Dawley rat at 5 mg/kg, po; format: ADME, organism-based; parameters: dose 5 mg/kg, route oral; conditions: in vivo; outline: as §1
[6] = Cmax in Sprague-Dawley rat at 5 mg/kg, po; format: ADME, organism-based; parameters: dose 5 mg/kg, route oral; conditions: in vivo; outline: as §1
[7] = AUC in Sprague-Dawley rat at 5 mg/kg, po; format: ADME, organism-based; parameters: dose 5 mg/kg, route oral; conditions: plasma; outline: as §1
[8] = AUC (infinity) in Sprague-Dawley rat at 5 mg/kg, po; format: ADME, organism-based; parameters: time infinity, dose 5 mg/kg, route oral; conditions: plasma; outline: as §1

| SMILES | IC50 [1] | also measured |
| --- | --- | --- |
| C=C(CNNCC)c1ccc(F)cc1 | 2.3 nM |  |
| C=C(CNNCc1ccccc1)c1ccc(F)cc1 | > 1000 nM |  |
| C=C(CN(C)N)c1ccc(F)cc1 | 240 nM |  |
| C=C(CN(N)C(C)C)c1ccc(F)cc1 | 420 nM |  |
| C=C(CNNC)c1ccc(F)cc1 | 1.7 nM |  |
| C=C(CN(N)CC)c1ccc(F)cc1 | 630 nM |  |
| C=C(CNN)c1ccc(Cl)cc1 | 3 nM |  |
| C=C(CN(N)Cc1ccccc1)c1ccc(F)cc1 | > 1000 nM |  |
| NNC/C(=C/F)c1ccccc1 | 5 nM |  |
| C=C(CNN)c1ccccc1C | 4 nM | IC50 [2]: 2000 nM; IC50 [3]: 90000 nM |
| C=C(CNNC(C)C)c1ccc(F)cc1 | > 1000 nM |  |
| C=C(CNN)c1ccc(F)cc1 | 6.1 nM | IC50 [2]: 6000 nM |
| C=C(CNN)c1ccccc1.Cl | 2 nM | IC50 [2]: 1300 nM; IC50 [3]: 71000 nM; half-life [4]: 11.3 h; Tmax [5]: 0.5 h; Cmax [6]: 366 ng/mL; AUC [7]: 1340 ng·h/mL; AUC(0-inf) [8]: 3310 ng·h/mL |
